Data published in ChEMBL document CHEMBL1123521, “Isozyme-specific enzyme inhibitors. 10. Adenosine 5'-triphosphate derivatives as substrates or inhibitors of methionine adenosyltransferases of rat normal and hepatoma tissues” (J Med Chem, 1986).

Assays:
[1] = system: Nc1ncnc2c1ncn2C1O[C@H](COP(=O)(O)OP(=O)(O)OP(N)(=O)O)[C@@H](O)[C@H]1O; test: (§1) Inhibitory constant against rat kidney Methionine adenosyltransferase II
Summary of the method: (§2)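 MAT-II from rat kidney extract, taken through DEAE chromatography and diluted 10-fold daily. Duplicate 30-min incubations at 37 °C in 150 mM KCl–15 mM MgCl2–5 mM DTT–50 mM Tris-HCl pH 8.2 with 60 μM [14C]methionine. Mg-complexed inhibitor used at two levels (1-5 × Ki) against six to eight Mg-ATP levels (0.5-4.0 × KM). Product counted on phosphocellulose disks.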

[2] = system: Nc1ncnc2c1ncn2[C@H]1C[C@H](O)[C@@H](COP(=O)(O)OP(=O)(O)OP(=O)(O)O)O1; test: as §1; summary of the method: as §2
[3] = system: CNc1nc2c(N)ncnc2n1C1O[C@H](COP(=O)(O)OP(=O)(O)OP(=O)(O)O)[C@@H](O)[C@H]1O; test: as §1; summary of the method: as §2
[4] = system: CSc1nc2c(N)ncnc2n1[C@@H]1O[C@H](COP(=O)(O)OP(=O)(O)OP(=O)(O)O)[C@@H](O)[C@H]1O; test: as §1; summary of the method: as §2
[5] = system: Nc1ncnc2c1ncn2[C@@H]1O[C@H](COP(=O)(O)OP(=O)(O)OP(=O)(O)O)[C@@H](O)[C@H]1O; test: Inhibitory constant against rat kidney Methionine adenosyltransferase II, activity expressed as conc of Mg-ATP for half maximal velocity
Summary of the method: (§3)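 Kinetics at 37 °C for 30 min, in duplicate, in 50 mM Tris-HCl pH 8.2, 150 mM KCl, 15 mM MgCl2, 5 mM DTT. Enzyme was MAT-T from ascites-passaged Novikoff hepatoma cells or MAT-II from rat kidney, both DEAE-cellulose fractions, with 60 µM [14C]methionine. Inhibitors given as 1:1 Mg complexes at two levels against six to eight Mg-ATP levels (0.5–4.0 × KM). Product counted on phosphocellulose disks.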

[6] = molecular target: S-adenosylmethionine synthase isoform type-1 (Rattus norvegicus) (UniProt P13444); test: Inhibitory potency against rat Methionine adenosyltransferase I
Sequence of S-adenosylmethionine synthase isoform type-1 (Rattus norvegicus) (P13444 whole entry, canonical isoform): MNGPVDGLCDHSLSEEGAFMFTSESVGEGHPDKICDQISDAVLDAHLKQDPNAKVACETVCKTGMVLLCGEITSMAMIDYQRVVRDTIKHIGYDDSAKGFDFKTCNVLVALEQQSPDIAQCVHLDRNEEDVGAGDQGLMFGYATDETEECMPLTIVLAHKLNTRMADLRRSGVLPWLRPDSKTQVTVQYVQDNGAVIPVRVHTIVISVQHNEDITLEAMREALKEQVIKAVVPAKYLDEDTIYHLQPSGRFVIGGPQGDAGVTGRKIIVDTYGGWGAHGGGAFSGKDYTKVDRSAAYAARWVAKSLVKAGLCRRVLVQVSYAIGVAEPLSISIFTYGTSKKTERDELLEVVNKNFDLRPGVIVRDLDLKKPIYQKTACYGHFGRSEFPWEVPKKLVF
Summary of the method: (§4)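 Rat liver MAT-I, prepared free of MAT-II and MAT-III and diluted 5-fold. Duplicate assays at 37 °C, 30 min, in 150 mM KCl–7.5 mM MgSO4–2 mM DTT–50 mM HEPES pH 7.5 with 380 μM [14C]methionine. Two inhibitor levels (1:1 Mg complexes, 1-5 × Ki) run against six to eight Mg-ATP levels spanning 0.5-4.0 × KM. Ki taken from kinetic plots.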

[7] = molecular target: S-adenosylmethionine synthase isoform type-2 (Rattus norvegicus) (UniProt P18298); test: Relative maximum velocity against rat Methionine adenosyltransferase II
Sequence of S-adenosylmethionine synthase isoform type-2 (Rattus norvegicus) (P18298 whole entry, canonical isoform): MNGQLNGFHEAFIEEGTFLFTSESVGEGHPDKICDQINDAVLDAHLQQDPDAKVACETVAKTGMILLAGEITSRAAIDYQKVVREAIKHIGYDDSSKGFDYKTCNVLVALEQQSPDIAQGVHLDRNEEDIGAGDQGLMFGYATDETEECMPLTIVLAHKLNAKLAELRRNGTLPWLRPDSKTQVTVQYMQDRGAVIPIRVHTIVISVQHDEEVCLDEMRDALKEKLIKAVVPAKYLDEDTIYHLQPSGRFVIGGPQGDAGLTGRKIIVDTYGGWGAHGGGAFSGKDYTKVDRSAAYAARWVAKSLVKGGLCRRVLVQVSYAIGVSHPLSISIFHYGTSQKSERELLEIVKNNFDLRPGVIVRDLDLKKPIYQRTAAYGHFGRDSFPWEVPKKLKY
Summary of the method: (§5)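 Analogues at 1 mM tested as substrates of MAT-II (rat kidney) or MAT-T (Novikoff hepatoma), using 10 μL of enzyme stock per assay. Run at 37 °C for 30 min in Tris-HCl pH 8.2 with 150 mM KCl and 15 mM MgCl2, plus 60 μM [14C]methionine. Radiolabelled product bound to phosphocellulose disks and counted. Kinetic constants came from double-reciprocal plots.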

[8] = molecular target: S-adenosylmethionine synthase isoform type-2 (Rattus norvegicus) (UniProt P18298); test: Inhibitory potency against rat Methionine adenosyltransferase II; summary of the method: as §2
[9] = molecular target: S-adenosylmethionine synthase isoform type-1 (Rattus norvegicus) (UniProt P13444); test: Relative maximum velocity against liver (MAT-I) in rat methionine adenosyltransferase was reported
Summary of the method: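 Substrate activity measured with rat liver MAT-I at 37 °C for 30 min, pH 7.5 HEPES buffer, with 380 μM [14C]methionine. ATP analogue at 1 mM, with a higher enzyme amount (10 μL stock). [14C]S-adenosylmethionine captured on phosphocellulose paper and counted by scintillation. Blanks lacked ATP. Constants taken from linear double-reciprocal plots.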

[10] = molecular target: T1, S-adenosylmethionine synthetase (MAT 1 and MAT 2) (Rattus norvegicus) (UniProt P13444+P18298); test: Relative inhibitory potency T/II in rat methionine adenosyltransferase
[11] = molecular target: T1, S-adenosylmethionine synthetase (MAT 1 and MAT 2) (Rattus norvegicus); test: Inhibitory potency against rat Methionine adenosyltransferase was reported; format: protein assay
Summary of the method: (§6)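 MAT-T partly purified from rat Novikoff hepatoma cells grown intraperitoneally in rats: cytosol extract, DEAE-cellulose, stored at -20 °C, diluted 10-fold for use. Assay run in duplicate, 37 °C for 30 min, in 150 mM KCl–15 mM MgCl2–5 mM DTT–50 mM Tris-HCl pH 8.2 with 60 μM [14C]methionine. Inhibitors given as 1:1 Mg complexes at two levels of 1-5 × Ki, with six to eight Mg-ATP levels (0.5-4.0 × KM).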

[12] = molecular target: S-adenosylmethionine synthase isoform type-2 (Rattus norvegicus) (UniProt P18298); test: Half maximal velocity relative to rat Methionine adenosyltransferase II
Summary of the method: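 DEAE-purified rat kidney MAT-II in 50 mM Tris-HCl pH 8.2, 150 mM KCl, 15 mM MgCl2, 5 mM DTT, with 60 µM [14C]methionine. Analogue checked for substrate activity at 1 mM using more enzyme. Incubated 37 °C for 30 min in duplicate. Acid-quenched product bound to phosphocellulose disks and counted; blanks lacked ATP. KM taken from linear double-reciprocal plots.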

[13] = molecular target: T1, S-adenosylmethionine synthetase (MAT 1 and MAT 2) (Rattus norvegicus); test: Half maximal velocity relative to methionine adenosyltransferase; format: protein assay
Summary of the method: (§7)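 ATP analogues run as Mg complexes and checked for substrate activity at 1 mM with more enzyme (10 µL stock). Apparent KM from linear double-reciprocal plots. MAT-I: rat liver, 50 mM HEPES pH 7.5, 150 mM KCl, 7.5 mM MgSO4, 2 mM DTT, 380 µM [14C]methionine. MAT-II (rat kidney) and MAT-T (Novikoff hepatoma DEAE fraction): 50 mM Tris-HCl pH 8.2, 150 mM KCl, 15 mM MgCl2, 5 mM DTT, 60 µM [14C]methionine. 37 °C, 30 min, duplicates.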

[14] = molecular target: S-adenosylmethionine synthase isoform type-1 (Rattus norvegicus) (UniProt P13444); test: Half maximal velocity relative to Methionine adenosyltransferase; summary of the method: as §7
[15] = molecular target: S-adenosylmethionine synthase isoform type-2 (Rattus norvegicus) (UniProt P18298); test: Relative maximum velocity against rat kidney Methionine adenosyltransferase II; summary of the method: as §5
[16] = molecular target: T1, S-adenosylmethionine synthetase (MAT 1 and MAT 2) (Rattus norvegicus); test: Relative maximum velocity against rat Methionine adenosyltransferase was reported; format: protein assay; summary of the method: as §5
[17] = molecular target: T1, S-adenosylmethionine synthetase (MAT 1 and MAT 2) (Rattus norvegicus); test: (§8) Inhibitory potency against rat methionine adenosyltransferase was reported; format: protein assay; summary of the method: as §6
[18] = system: Nc1ncnc2c1ncn2[C@@H]1O[C@H](COP(=O)(O)OP(=O)(O)OP(=O)(O)O)[C@@H](O)[C@H]1O; test: Inhibition of methionine adenosyltransferase in Novikoff Hepatoma(MAT-T), activity expressed as conc of Mg-ATP for half maximal velocity; format: protein assay; summary of the method: as §3
[19] = system: CNc1nc2c(N)ncnc2n1C1O[C@H](COP(=O)(O)OP(=O)(O)OP(=O)(O)O)[C@@H](O)[C@H]1O; test: (§9) […] rat Methionine adenosyltransferase was reported; format: protein assay; summary of the method: as §6
[20] = system: CSc1nc2c(N)ncnc2n1[C@@H]1O[C@H](COP(=O)(O)OP(=O)(O)OP(=O)(O)O)[C@@H](O)[C@H]1O; test: as §9; format: protein assay; summary of the method: as §6
[21] = molecular target: S-adenosylmethionine synthase isoform type-2 (Rattus norvegicus) (UniProt P18298); test: as §8; summary of the method: as §6
[22] = system: Nc1ncnc2c1ncn2[C@@H]1O[C@H](COP(=O)(O)OP(=O)(O)OP(=O)(O)O)[C@@H](O)[C@H]1O; test: […] rat liver Methionine adenosyltransferase I, activity expressed as conc of Mg-ATP for half maximal velocity
Summary of the method: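 Rat liver MAT-I, free of MAT-II and MAT-III, was assayed in 50 mM HEPES pH 7.5, 150 mM KCl, 7.5 mM MgSO4, 2 mM DTT, with 380 µM [14C]methionine, at 37 °C for 30 min in duplicate. Mg-complexed inhibitor was used at two levels against six to eight Mg-ATP levels (0.5–4.0 × KM). Labelled product was captured on phosphocellulose and scintillation-counted; blanks lacked ATP.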

[23] = system: Nc1ncnc2c1ncn2[C@H]1C[C@H](O)[C@@H](COP(=O)(O)OP(=O)(O)OP(=O)(O)O)O1; test: Inhibitory constant against rat liver Methionine adenosyltransferase I; summary of the method: as §4

Sequence of S-adenosylmethionine synthase isoform type-2 (Rattus norvegicus), P18298 (P18298 whole entry, canonical isoform): as above
Sequence of S-adenosylmethionine synthetase (MAT 1 and MAT 2) (Rattus norvegicus) (from UniProt P13444+P18298) (P18298 whole entry, looked up): as the sequence (P18298 whole entry, canonical isoform) above
Sequence of S-adenosylmethionine synthetase (MAT 1 and MAT 2) (Rattus norvegicus) (from UniProt P13444+P18298) (P13444 whole entry, looked up): as the sequence (P13444 whole entry, canonical isoform) above
Sequence of S-adenosylmethionine synthase isoform type-1 (Rattus norvegicus), P13444 (P13444 whole entry, canonical isoform): as above

S-adenosylmethionine synthase isoform type-2 (Rattus norvegicus), P18298
Km [1]: 3300 µM
Km [2]: 4000 µM
Km [3]: 160 µM
Km [4]: 100 µM
Km [5]: 140 µM

Nc1ncnc2c1ncn2[C@H]1C[C@H](O)[C@@H](COP(=O)(O)OP(=O)(O)OP(=O)(O)O)O1
Inhibition potency [6]: 0.091
Relative Vmax [7]: 6.5
Inhibition potency [8]: 0.035
Relative Vmax [9]: 26

Nc1ncnc2c1ncn2[C@@H]1O[C@H](COP(=O)(O)CP(=O)(O)OP(=O)(O)O)[C@@H](O)[C@H]1O
Inhibition potency T/II [10]: 0.89
Inhibition potency [8]: 0.46
Inhibition potency [11]: 0.41

Nc1ncnc2c1ncn2[C@@H]1O[C@H](COP(=O)(O)OP(=O)(O)OP(=O)(O)O)[C@@H](O)[C@H]1O
Relative Vmax [12]: 100
Relative Vmax [13]: 100
Relative Vmax [14]: 100

Nc1ncnc2c1nc(SCCC(N)C(=O)O)n2C1O[C@H](COP(=O)(O)OP(=O)(O)OP(=O)(O)O)[C@@H](O)[C@H]1O (some centres undefined)
Inhibition potency [8]: 0.27

CSc1nc2c(N)ncnc2n1[C@@H]1O[C@H](COP(=O)(O)OP(=O)(O)OP(=O)(O)O)[C@@H](O)[C@H]1O
Relative Vmax [15]: 3.1
Inhibition potency T/II [10]: 0.5
Relative Vmax [16]: 7.3
Inhibition potency [8]: 1.4
Inhibition potency [11]: 0.7

CO[C@@H]1[C@H](O)[C@@H](COP(=O)(O)OP(=O)(O)OP(=O)(O)O)O[C@H]1n1cnc2c(N)ncnc21
Inhibition potency T/II [10]: 0.82
Inhibition potency [17]: 0.82
Inhibition potency [8]: 1

S-adenosylmethionine synthetase (MAT 1 and MAT 2) (Rattus norvegicus) (from UniProt P13444+P18298)
Km [18]: 140 µM
Km [19]: 230 µM
Km [20]: 200 µM

CO[C@H]1[C@@H](O)[C@H](n2cnc3c(N)ncnc32)O[C@@H]1COP(=O)(O)OP(=O)(O)OP(=O)(O)O
Inhibition potency T/II [10]: 0.95
Inhibition potency [17]: 0.78
Inhibition potency [8]: 0.82

Nc1ncnc2c1ncn2[C@@H]1O[C@H](COP(=O)(O)OP(=O)(O)NP(=O)(O)O)[C@@H](O)[C@H]1O
Inhibition potency T/II [10]: 1.4
Inhibition potency [8]: 25.5
Inhibition potency [11]: 35

CCCC(OP(=O)(O)OP(=O)(O)OP(=O)(O)O)[C@H]1O[C@@H](n2cnc3c(N)ncnc32)[C@H](O)[C@@H]1O (some centres undefined)
Inhibition potency T/II [10]: 1.3
Inhibition potency [17]: 3.78
Inhibition potency [8]: 2.92

CCCCNc1ncnc2c1ncn2C1O[C@H](COP(=O)(O)OP(=O)(O)OP(=O)(O)O)[C@@H](O)[C@H]1O (some centres undefined)
Inhibition potency T/II [10]: 2.5
Inhibition potency [8]: 0.26

CSc1nc(N)c2ncn([C@@H]3O[C@H](COP(=O)(O)OP(=O)(O)OP(=O)(O)O)[C@@H](O)[C@H]3O)c2n1
Inhibition potency T/II [10]: 5.5
Inhibition potency [8]: 0.23
Inhibition potency [11]: 1.27

CC(OP(=O)(O)OP(=O)(O)OP(=O)(O)O)[C@H]1O[C@@H](n2cnc3c(N)ncnc32)[C@H](O)[C@@H]1O (some centres undefined)
Inhibition potency T/II [10]: 2.4
Inhibition potency [6]: 15.6
Inhibition potency [17]: 1.75
Inhibition potency [8]: 0.74

CNc1nc2c(N)ncnc2n1C1O[C@H](COP(=O)(O)OP(=O)(O)OP(=O)(O)O)[C@@H](O)[C@H]1O (some centres undefined)
Relative Vmax [15]: 37
Inhibition potency T/II [10]: 0.69
Relative Vmax [16]: 19
Inhibition potency [8]: 0.88
Inhibition potency [21]: 0.61

S-adenosylmethionine synthase isoform type-1 (Rattus norvegicus), P13444
Km [22]: 140 µM
Km [23]: 1540 µM

Nc1ncnc2c1ncn2C1O[C@H](COP(=O)(O)OP(=O)(O)OP(N)(=O)O)[C@@H](O)[C@H]1O (some centres undefined)
Relative Vmax [15]: 97
Inhibition potency [8]: 0.042
